Active and inactive are the calls of the source. No cut-off for these calls is given here.
Experiments:
[1] = tested on: Mus musculus; experiment: Antiinflammatory activity in Swiss mouse assessed as reduction in dextran-induced paw edema at 10 mg/kg, po treated 1 hr prior to dextran challenge and measured every 60 mins for 4 hrs by plethysmometer analysis; assay type: functional, organism-based
Summary of the method: (§1)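 Swiss mice were given an oral dose in saline + 5% DMSO 1 h before intraplantar 0.2% dextran (50 μL) into the right hind paw. Paw volume was measured by plethysmometer every 60 min up to 4 h, as the difference from the contralateral saline paw.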

[2] = tested on: Mus musculus; experiment: Antiinflammatory activity in Swiss mouse assessed as inhibition of bradykinin-induced paw edema at 0.5 mg/kg, po treated 1 hr prior to bradykinin challenge measured after 15 to 90 mins by plethysmometer analysis; assay type: functional, organism-based
Summary of the method: (§2)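 Mice were given captopril 5 mg kg–1 1 h before the bradykinin challenge to block kininases. Oral dosing (vehicle saline + 5% DMSO) preceded intraplantar bradykinin (10 nmol, 50 μL) into the right hind paw by 1 h. Plethysmometer readings at 15, 30, 60 and 90 min, relative to the contralateral paw.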

[3] = tested on: Mus musculus; experiment: Antiinflammatory activity against carrageenan-induced air pouch inflammatory Swiss mouse model assessed as number of polymorphonuclear leucocytes in air pouch at 30 mg/kg, po treated for 1 hr prior to carrageenan administration and measured after 6 hrs (reference value: 13.76 +/- 0.55X10'6/ml); assay type: functional
[4] = tested on: Mus musculus; experiment: Antiinflammatory activity against carrageenan-induced air pouch inflammatory Swiss mouse model assessed as number of polymorphonuclear leucocytes in air pouch at 120 mg/kg, po treated for 1 hr prior to carrageenan administration and measured after 6 hrs (reference value: 13.76 +/- 0.55X10'6/ml); assay type: functional
[5] = tested on: Mus musculus; experiment: Antiinflammatory activity in Swiss mouse assessed as reduction in BthTX-2-induced paw edema at 15 mg/kg, po treated 1 hr prior to BthTX-2 challenge measured after 15 to 45 mins by plethysmometer analysis; assay type: functional, organism-based
[6] = tested on: Mus musculus; experiment: Antiinflammatory activity in Swiss mouse assessed as reduction in bradykinin-induced paw edema volume at 15 mg/kg, po treated 1 hr prior to bradykinin challenge measured after 15 to 30 mins by plethysmometer analysis; assay type: functional, organism-based; summary of the method: as §2
[7] = tested on: Mus musculus; experiment: Antiinflammatory activity against carrageenan-induced paw edema in Swiss mouse assessed as reduction in paw edema at 15 mg/kg, po administered 1 hr prior to carrageenan challenge and measured after 2 to 6 hrs by plethysmometric analysis; assay type: functional, organism-based
Summary of the method: (§3)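 Male Swiss mice (25–30 g, fasted 8 h), dosed orally in saline + 5% DMSO 1 h before 50 μL 1% carrageenan into the right hind paw. Paw volume read by plethysmometer before challenge and at 2, 4 and 6 h. Edema taken as the volume difference from the saline-injected contralateral paw. Two-way ANOVA with Tukey.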

[8] = tested on: Mus musculus; experiment: Antiinflammatory activity in Swiss mouse assessed as reduction in compound 48/80-induced paw edema at 15 mg/kg, po treated 1 hr prior to compound 48/80 challenge measured after 15 to 30 mins by plethysmometer analysis; assay type: functional, organism-based
[9] = tested on: Mus musculus; experiment: Antiinflammatory activity against carrageenan-induced air pouch inflammatory Swiss mouse model assessed as TNF-alpha level in air pouch exudate at 15 mg/kg, po treated 1 hr prior to carrageenan administration and measured after 6 hrs by sandwich ELISA (reference value: 425.17 pg/ml); assay type: functional
[10] = tested on: Mus musculus; experiment: Antiinflammatory activity against carrageenan-induced air pouch inflammatory Swiss mouse model assessed as inhibition of PMNL cell migration in air pouch at 60 mg/kg, po treated 1 hr prior to carrageenan administration and measured after 6 hrs relative to control; assay type: functional
[11] = tested on: Mus musculus; experiment: Antiinflammatory activity against carrageenan-induced air pouch inflammatory Swiss mouse model assessed as number of polymorphonuclear leucocytes in air pouch at 60 mg/kg, po treated for 1 hr prior to carrageenan administration and measured after 6 hrs (reference value: 13.76 +/- 0.55X10'6/ml); assay type: functional
[12] = tested on: Mus musculus; experiment: Antiinflammatory activity against carrageenan-induced air pouch inflammatory Swiss mouse model assessed as inhibition of PMNL cell migration in air pouch at 15 mg/kg, po treated 1 hr prior to carrageenan administration and measured after 6 hrs relative to control; assay type: functional
[13] = tested on: Mus musculus; experiment: Antiinflammatory activity against carrageenan-induced air pouch inflammatory Swiss mouse model assessed as number of polymorphonuclear leucocytes in air pouch at 15 mg/kg, po treated for 1 hr prior to carrageenan administration and measured after 6 hrs (reference value: 13.76 +/- 0.55X10'6/ml); assay type: functional
[14] = tested on: Mus musculus; experiment: Antiinflammatory activity in Swiss mouse assessed as reduction in dextran-induced paw edema at 15 mg/kg, po treated 1 hr prior to dextran challenge and measured every 60 mins for 4 hrs by plethysmometer analysis; assay type: functional, organism-based; summary of the method: as §1
[15] = tested on: Mus musculus; experiment: Antiinflammatory activity in Swiss mouse assessed as inhibition of 5-HT-induced paw edema at 15 mg/kg, po treated 1 hr prior to 5-HT challenge measured after 30 mins by plethysmometer analysis; assay type: functional, organism-based
Summary of the method: (§4)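 Male Swiss mice received 15 mg kg–1 p.o. (saline + 5% DMSO) 1 h before intraplantar 5-HT (100 μg in 50 μL) into the right hind paw. Plethysmometer readings at 15, 30, 60 and 90 min. Edema expressed as volume difference from the contralateral saline paw.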

[16] = tested on: Mus musculus; experiment: Antiinflammatory activity against carrageenan-induced air pouch inflammatory Swiss mouse model assessed as inhibition of PMNL cell migration in air pouch at 30 mg/kg, po treated 1 hr prior to carrageenan administration and measured after 6 hrs relative to control; assay type: functional
[17] = tested on: Mus musculus; experiment: Antiinflammatory activity against carrageenan-induced air pouch inflammatory Swiss mouse model assessed as IL-1beta level in air pouch exudate at 15 mg/kg, po treated 1 hr prior to carrageenan administration and measured after 6 hrs by sandwich ELISA (reference value: 564.06 pg/ml); assay type: functional
[18] = tested on: Mus musculus; experiment: Antiinflammatory activity in Swiss mouse assessed as inhibition of histamine-induced paw edema at 15 mg/kg, po treated 1 hr prior to histamine challenge measured after 15 mins by plethysmometer analysis; assay type: functional, organism-based
Summary of the method: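 Swiss mice were dosed at 15 mg kg–1 orally in saline + 5% DMSO 1 h before injection of histamine (100 μg, 50 μL) into the right hind paw. Paw volume was measured by plethysmometer at 15, 30, 60 and 90 min, relative to the contralateral saline paw.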

[19] = tested on: Mus musculus; experiment: Antiinflammatory activity in Swiss mouse assessed as inhibition of acetic acid-induced increase in vascular permeability at 15 mg/kg, po treated 1 hr prior to acetic acid challenge and measured after 30 mins by Evans blue dye based assay; assay type: functional, organism-based
Summary of the method: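 Male Swiss mice received 15 mg kg–1 p.o. or vehicle (saline + 5% DMSO). After 1 h, under ketamine/xylazine (8:2 v/v, i.p.), 0.2 mL 1% Evans blue was given retro-orbitally, then 0.5 mL 1% acetic acid i.p. At 30 min the peritoneal cavity was washed with saline; exudate was centrifuged (2000 rpm, 10 min) and supernatant absorbance read at 610 nm.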

[20] = tested on: Mus musculus; experiment: Antiinflammatory activity against carrageenan-induced air pouch inflammatory Swiss mouse model assessed as inhibition of PMNL cell migration in air pouch at 120 mg/kg, po treated 1 hr prior to carrageenan administration and measured after 6 hrs relative to control; assay type: functional
[21] = tested on: Mus musculus; experiment: Antiinflammatory activity in Swiss mouse assessed as inhibition of 5-HT-induced paw edema assessed as reduction in paw volume at 15 mg/kg, po treated 1 hr prior to 5-HT challenge and measured after 15 to 90 mins by plethysmometer analysis; assay type: functional, organism-based; summary of the method: as §4
[22] = tested on: Mus musculus; experiment: Antiinflammatory activity in Swiss mouse assessed as reduction in dextran-induced paw edema at 15 mg/kg, po treated 1 hr prior to dextran challenge and measured after 3 to 4 hrs by plethysmometer analysis; assay type: functional, organism-based; summary of the method: as §1
[23] = tested on: Mus musculus; experiment: Antiinflammatory activity against carrageenan-induced air pouch inflammatory Swiss mouse model assessed as inhibition of PMNL cell migration in air pouch at 10 mg/kg, po treated 1 hr prior to carrageenan administration and measured after 6 hrs relative to control; assay type: functional
[24] = tested on: Mus musculus; experiment: Antiinflammatory activity against carrageenan-induced air pouch inflammatory Swiss mouse model assessed as number of polymorphonuclear leucocytes in air pouch at 10 mg/kg, po treated for 1 hr prior to carrageenan administration and measured after 6 hrs (reference value: 13.76 +/- 0.55X10'6/ml); assay type: functional
[25] = tested on: Mus musculus; experiment: Antiinflammatory activity against carrageenan-induced air pouch inflammatory Swiss mouse model assessed as IL-1beta level in air pouch exudate at 10 mg/kg, po treated 1 hr prior to carrageenan administration and measured after 6 hrs by sandwich ELISA (reference value: 564.06 pg/ml); assay type: functional
[26] = tested on: Mus musculus; experiment: Antiinflammatory activity against carrageenan-induced air pouch inflammatory Swiss mouse model assessed as TNF-alpha level in air pouch exudate at 10 mg/kg, po treated 1 hr prior to carrageenan administration and measured after 6 hrs by sandwich ELISA (reference value: 425.17 pg/ml); assay type: functional
[27] = tested on: Mus musculus; experiment: Antiinflammatory activity against carrageenan-induced paw edema in Swiss mouse assessed as reduction in paw edema at 10 mg/kg, po administered 1 hr prior to carrageenan challenge and measured after 2 to 6 hrs by plethysmometer analysis; assay type: functional, organism-based; summary of the method: as §3

Compound | Activity [3] | Activity [4] | Activity [5] | Activity [6] | Activity [7] | inhibition [8] | Activity [9] | inhibition in vivo at 60 mg/kg [10] | Activity [11] | inhibition in vivo at 15 mg/kg [12] | Activity [13] | inhibition in vivo at 30 mg/kg [16] | Activity [17] | inhibition [18] | inhibition [19] | inhibition in vivo at 120 mg/kg [20] | further results
CN1CCC(=C2c3ccccc3C=Cc3ccccc32)CC1 |  |  |  |  |  |  |  |  |  |  |  |  |  |  |  |  | Activity [1]: Active
C[C@@H]1C[C@H]2[C@@H]3CCC4=CC(=O)C=C[C@]4(C)[C@@]3(F)[C@@H](O)C[C@]2(C)[C@@]1(O)C(=O)CO |  |  |  |  |  |  |  |  |  |  |  |  |  |  |  |  | inhibition [2]: Active
O=C(N/N=C\c1ccc(Cl)cc1)C1=NO[C@@H]2[C@H]1CCN2C(=O)c1ccc(Cl)cc1 (racemic) | 4.97 ×10⁶ /ml | 6.1 ×10⁶ /ml | Active | Active | Active | Active | 271.6 pg/mL | 57% | 5.94 ×10⁶ /ml | 76% | 3.33 ×10⁶ /ml | 64% | 323.11 pg/mL | Active | Active | 56% | Activity [14]: Active; inhibition [15]: Active
COc1ccc(/C=N\NC(=O)C2=NO[C@@H]3[C@H]2CCN3C(=O)c2ccc([N+](=O)[O-])cc2)cc1 (racemic) | 6.72 ×10⁶ /ml | 12.72 ×10⁶ /ml | Active | Active | Active | Active | 305.88 pg/mL | 35% | 8.98 ×10⁶ /ml | 67% | 4.6 ×10⁶ /ml | 51% | 358.28 pg/mL | Active | Active | 8% | inhibition [21]: Active; Activity [22]: Active
COc1ccc2c(c1)c(CC(=O)O)c(C)n2C(=O)c1ccc(Cl)cc1 [INDOMETHACIN] |  |  |  |  |  |  |  |  |  |  |  |  |  |  |  |  | inhibition in vivo at 10 mg/kg [23]: 65%; Activity [24]: 4.84 ×10⁶ /ml; Activity [25]: <=329.81 pg/ml; Activity [26]: 458.97 pg/mL; Activity [27]: Active

Source: ChEMBL document CHEMBL4373671, “Evaluation of anti-inflammatory activity and molecular docking study of new aza-bicyclic isoxazoline acylhydrazone derivatives” (2019)
